{"source": "paper PMC4818360", "about": "(Iranian Journal of Basic Medical Sciences, 2016)", "key": {"[1]": {"assay": "Hydrogen peroxide scavenging assay", "settings": "at 0.312 mg/ml, 20 min, 230 nm, mean ± SD (n = 3)", "procedure,_shortened": "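H2O2 was made at 40 mM in saline phosphate buffer, pH 7.4, and its level checked at 230 nm. 100 μl of methanolic test compound or standard solution (0.312 mg/ml) went into 2 ml of H2O2 solution. A230 was read after 20 min against a blank of compound in buffer without H2O2. Scavenging % = (Ac−At)/Ac×100. BHT and gallic acid were standards; three replicates.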"}, "[2]": {"assay": "DPPH free radical scavenging assay", "settings": "methanolic solutions, 30 min, 517 nm, mean ± SD (n = 3)", "procedure,_shortened": "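DPPH stock (60 μM in methanol), 1 ml, mixed with 1 ml of test compound or standard at 0.0125, 0.025, 0.05, 0.1 and 0.2 mg/ml. Shaken, left 30 min, then read at 517 nm. Scavenging % = (Ac−At)/Ac×100, where the control holds all reagents except the compound. BHT was the standard. IC50 came from logarithmic non-linear regression; three replicates.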"}, "[3]": {"target": "mushroom tyrosinase (EC 1.14.18.1) (Agaricus bisporus, UniProt C7FF04)", "sequence (C7FF04 1-392)": "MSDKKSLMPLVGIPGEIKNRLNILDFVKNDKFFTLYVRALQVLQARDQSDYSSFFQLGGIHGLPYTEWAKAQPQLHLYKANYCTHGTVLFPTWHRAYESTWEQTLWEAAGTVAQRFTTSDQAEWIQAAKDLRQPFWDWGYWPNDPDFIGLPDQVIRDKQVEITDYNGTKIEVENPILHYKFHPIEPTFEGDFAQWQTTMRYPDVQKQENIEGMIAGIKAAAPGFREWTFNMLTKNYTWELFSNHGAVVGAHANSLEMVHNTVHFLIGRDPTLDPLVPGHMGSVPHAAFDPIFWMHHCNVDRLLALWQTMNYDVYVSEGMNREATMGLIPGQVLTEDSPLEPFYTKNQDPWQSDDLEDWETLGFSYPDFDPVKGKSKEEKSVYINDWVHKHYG", "assay": "biochemical"}}}
{"smiles": "Cc1cc(C(C)(C)C)c(O)c(C(C)(C)C)c1", "note": "[BHT, Butylated hydroxyl toluene, reference compound]", "values": [{"measurement": "H2O2 Scavenging", "setting": "[1]", "result": "78.52±1.85", "unit": "%"}, {"measurement": "IC50 values for DPPH", "setting": "[2]", "result": "49.19 ± 1.7", "unit": "µg/mL"}]}
{"smiles": "COc1ccc(NCc2cc(=O)c(O)cn2C)cc1", "note": "[Compound 2, 5-Hydroxy-2-[(4-methoxyphenylamino)methyl]-1-methylpyridin-4(1H)-one]", "values": [{"measurement": "IC50", "setting": "[3]", "result": "617 ± 19", "unit": "µM"}, {"measurement": "H2O2 Scavenging", "setting": "[1]", "result": "64.97±0.96", "unit": "%"}, {"measurement": "IC50 values for DPPH", "setting": "[2]", "result": "44.62 ± 2.9", "unit": "µg/mL"}]}
{"smiles": "Cn1cc(O)c(=O)cc1CNc1ccc(O)cc1", "note": "[Compound 3, 5-Hydroxy-2-[(4-hydroxyphenylamino)methyl]-1-methylpyridin-4(1H)-one]", "values": [{"measurement": "IC50", "setting": "[3]", "result": "404 ± 14", "unit": "µM"}, {"measurement": "H2O2 Scavenging", "setting": "[1]", "result": "63.70±1.49", "unit": "%"}, {"measurement": "IC50 values for DPPH", "setting": "[2]", "result": "34.38 ± 1.9", "unit": "µg/mL"}]}
{"smiles": "O=c1cc(CNc2cccc([N+](=O)[O-])c2)[nH]cc1O", "note": "[Compound 11, 5-Hydroxy-2-[(3-nitrophenylamino)methyl]pyridin-4(1H)-one]", "values": [{"measurement": "IC50", "setting": "[3]", "result": "217 ± 9", "unit": "µM"}, {"measurement": "H2O2 Scavenging", "setting": "[1]", "result": "61.77±1.16", "unit": "%"}, {"measurement": "IC50 values for DPPH", "setting": "[2]", "result": "25.17 ± 1.8", "unit": "µg/mL"}]}
{"smiles": "O=C(O)c1cc(O)c(O)c(O)c1", "note": "[Galic acid, gallic acid, reference compound]", "values": [{"measurement": "H2O2 Scavenging", "setting": "[1]", "result": "97.39±0.76", "unit": "%"}]}
